Data: ChEMBL document CHEMBL1770143, “Biological evaluation of 3'-O-alkylated analogs of salacinol, the role of hydrophobic alkyl group at 3' position in the side chain on the α-glucosidase inhibitory activity” (Bioorg Med Chem Lett, 2011)

How the values were obtained:
[1] = biological target: T1, Sucrase-isomaltase, intestinal (Rattus norvegicus, UniProt P23739); experiment: Inhibition of rat small intestinal sucrase after 30 mins by glucose-oxidase method
In short: (§1)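 Enzyme source was rat small-intestinal brush border membrane vesicles suspended in 0.1 M maleate buffer, pH 6.0. Substrate solutions, prior to mixing, were maltose 74 mM (maltase), sucrose 74 mM (sucrase) and isomaltose 7.4 mM (isomaltase). Substrate, inhibitor and enzyme were incubated at 37 °C for 30 min, then stopped by 2 min boiling. Released glucose was measured by glucose oxidase. Final DMSO was 2.5%.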

[2] = biological target: T1, Sucrase-isomaltase, intestinal; experiment: Inhibition of rat small intestinal isomaltase after 30 mins by glucose-oxidase method; in short: as §1
[3] = biological target: T1, Sucrase-isomaltase, intestinal; experiment: Competitive inhibition of rat intestinal isomaltase
[4] = biological target: T1, Sucrase-isomaltase, intestinal; experiment: Competitive inhibition of rat intestinal sucrase

T1 sequence (P23739 1-1013 limits assumed): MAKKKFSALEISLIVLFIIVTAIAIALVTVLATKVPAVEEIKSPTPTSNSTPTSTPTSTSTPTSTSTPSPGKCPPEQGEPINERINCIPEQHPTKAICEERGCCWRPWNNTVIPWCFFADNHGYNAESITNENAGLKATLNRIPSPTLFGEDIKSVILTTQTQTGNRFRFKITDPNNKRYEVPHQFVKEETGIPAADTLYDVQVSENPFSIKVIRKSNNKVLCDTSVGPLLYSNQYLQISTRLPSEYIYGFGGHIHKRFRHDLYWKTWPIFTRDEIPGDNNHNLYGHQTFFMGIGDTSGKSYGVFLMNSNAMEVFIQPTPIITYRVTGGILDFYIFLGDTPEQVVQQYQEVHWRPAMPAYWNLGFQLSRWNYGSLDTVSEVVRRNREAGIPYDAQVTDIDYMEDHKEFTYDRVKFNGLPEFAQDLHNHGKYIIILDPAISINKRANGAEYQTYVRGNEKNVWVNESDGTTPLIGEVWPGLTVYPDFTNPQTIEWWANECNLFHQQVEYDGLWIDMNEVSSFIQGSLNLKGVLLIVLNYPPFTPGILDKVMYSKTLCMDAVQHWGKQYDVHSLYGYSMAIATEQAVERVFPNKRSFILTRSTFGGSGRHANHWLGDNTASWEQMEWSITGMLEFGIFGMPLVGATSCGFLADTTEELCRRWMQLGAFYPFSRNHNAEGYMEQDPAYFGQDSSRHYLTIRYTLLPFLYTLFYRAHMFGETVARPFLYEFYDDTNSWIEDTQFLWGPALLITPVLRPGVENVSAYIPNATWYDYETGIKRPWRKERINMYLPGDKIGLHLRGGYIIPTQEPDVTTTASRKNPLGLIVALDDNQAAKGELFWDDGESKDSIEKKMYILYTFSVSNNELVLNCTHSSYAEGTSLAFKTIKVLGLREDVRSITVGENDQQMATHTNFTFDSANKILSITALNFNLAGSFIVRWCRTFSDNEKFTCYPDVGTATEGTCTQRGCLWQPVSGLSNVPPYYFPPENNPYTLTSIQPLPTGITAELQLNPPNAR
T1 sequence (P23739 1014-1841 limits assumed): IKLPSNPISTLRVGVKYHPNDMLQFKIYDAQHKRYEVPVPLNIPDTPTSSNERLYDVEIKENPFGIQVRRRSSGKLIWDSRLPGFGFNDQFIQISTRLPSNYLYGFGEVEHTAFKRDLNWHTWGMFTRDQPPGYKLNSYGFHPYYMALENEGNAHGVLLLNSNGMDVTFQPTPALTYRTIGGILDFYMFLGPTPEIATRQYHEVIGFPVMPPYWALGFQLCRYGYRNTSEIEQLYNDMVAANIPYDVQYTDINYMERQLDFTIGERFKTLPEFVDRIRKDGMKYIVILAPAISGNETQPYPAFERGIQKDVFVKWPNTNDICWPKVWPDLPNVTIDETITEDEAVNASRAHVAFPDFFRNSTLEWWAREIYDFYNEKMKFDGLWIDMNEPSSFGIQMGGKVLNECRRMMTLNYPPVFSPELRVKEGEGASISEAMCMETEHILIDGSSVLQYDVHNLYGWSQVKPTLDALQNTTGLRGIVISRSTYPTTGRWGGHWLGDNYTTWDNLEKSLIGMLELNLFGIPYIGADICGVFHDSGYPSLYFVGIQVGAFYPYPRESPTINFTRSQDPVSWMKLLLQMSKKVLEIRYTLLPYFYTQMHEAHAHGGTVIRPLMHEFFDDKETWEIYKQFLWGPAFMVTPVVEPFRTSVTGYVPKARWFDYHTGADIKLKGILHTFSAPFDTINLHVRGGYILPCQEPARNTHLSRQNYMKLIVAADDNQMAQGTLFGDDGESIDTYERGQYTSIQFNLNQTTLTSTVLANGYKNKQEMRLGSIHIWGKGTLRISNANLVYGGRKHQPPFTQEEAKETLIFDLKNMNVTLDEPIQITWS

Structure (SMILES) | IC50 [1] [nM] | IC50 [2] [nM] | Ki [3] [nM] | Ki [4] [nM]
CCCCCCCCCCCCCO[C@@H](CO)[C@H](O)C[S+]1C[C@@H](O)[C@H](O)[C@H]1CO (single isomer, unassigned) | 1300 | 950 | – | –
OC[C@H](OCc1ccccc1)[C@H](O)C[S+]1C[C@@H](O)[C@H](O)[C@H]1CO (single isomer, unassigned) | 320 | – | – | –
O=S(=O)([O-])O[C@@H](CO)[C@H](O)C[S@+]1C[C@@H](O)[C@H](O)[C@H]1CO [SALACINOL] | – | – | 1410 | 957

The remaining compounds from weak to strong by IC50 [1], led by results:

IC50 [1] [nM] | IC50 [2] [nM] | Ki [3] [nM] | Ki [4] [nM] | Structure (SMILES)
460 | 390 | – | – | CO[C@@H](CO)[C@H](O)C[S+]1C[C@@H](O)[C@H](O)[C@H]1CO (single isomer, unassigned)
120 | 270 | – | – | CCO[C@@H](CO)[C@H](O)C[S+]1C[C@@H](O)[C@H](O)[C@H]1CO (single isomer, unassigned)
